This is an account of results in ChEMBL document CHEMBL1795226, “Generation of novel radiolabeled opiates through site-selective iodination” (Bioorg Med Chem Lett, 2011).

Assay [1] deals with T1, Kappa-type opioid receptor (Homo sapiens, UniProt P41145). The assay can be described thus: Displacement of [3H]-U69593 from KOR-1 expressed in CHO cells after 60 mins. The class given is cell-based. The gist of the method:
(§1)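 Competition binding in membranes of CHO cells stably transfected with MOR-1, DOR-1 or KOR-1. Tracers were 1 nM 3H-DAMGO (MOR-1), 3H-DPDPE (DOR-1) or 3H-U69,593 (KOR-1). IC50 came from nonlinear regression and was converted to Ki. Values are the mean ± SEM of at least three independent replications.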
In general terms: Displacement assays read how much labelled ligand stays bound in the presence of the test substance.

Assay [2] has as its target T2, Mu-type opioid receptor (Homo sapiens, UniProt P35372). The assay can be described thus: Binding affinity to MOR-1 expressed in CHO cells after 90 mins. The class given is cell-based. The conditions noted are these: for Bmax: tested as the 125I-labelled form. The gist of the method:
(§2)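 Saturation binding of the carrier-free 125I-radioligand (KD) in membranes of CHO cells stably transfected with the named opioid receptor. For one DOR-1 saturation, specific activity was diluted 10-fold to allow higher ligand concentrations. Curves were fit to a single site by nonlinear regression. KD is the mean ± SEM of at least 3 independent determinations.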

Assay [3] addresses T1, Kappa-type opioid receptor. Put plainly: Binding affinity to KOR-1 expressed in CHO cells after 90 mins. The class given is cell-based. The conditions noted are these: for Bmax: tested as the 125I-labelled form. The gist of the method:
as §2

For assay [4], the target named is T3, Delta-type opioid receptor (Homo sapiens, UniProt P41143). The assay can be described thus: Binding affinity to DOR-1 expressed in CHO cells after 90 mins. The conditions noted are these: for Bmax: tested as the 125I-labelled form. The class given is cell-based. The gist of the method: as §2
Assay [5] addresses T2, Mu-type opioid receptor. Put plainly: Displacement of [3H]-DAMGO from MOR-1 expressed in CHO cells after 150 mins. The class given is cell-based. The gist of the method: as §1
The target in assay [6] is T3, Delta-type opioid receptor. Put plainly: Displacement of [3H]-DPDPE from DOR-1 expressed in CHO cells after 60 mins. The class given is cell-based. The gist of the method:
as §1

Assay [7] concerns the target T1, Kappa-type opioid receptor. Put plainly: Displacement of [125I]-IBNtxA from KOR-1 expressed in CHO cells. The class given is cell-based.
In assay [8] the target is T1, Kappa-type opioid receptor. The assay can be described thus: Displacement of [125I]-IBNalA from KOR-1 expressed in CHO cells. The class given is cell-based.
In assay [9] the target is T2, Mu-type opioid receptor. Put plainly: biochemical. The class given is cell-based, CHO.
The target of assay [10] is T2, Mu-type opioid receptor. Put plainly: biochemical. The class given is cell-based, CHO. This is another data set of the same source.
Assay [11] concerns the target T2, Mu-type opioid receptor. The assay can be described thus: biochemical. The class given is cell-based, CHO. The source holds these as a separate data set.

T2 sequence (P35372 whole entry): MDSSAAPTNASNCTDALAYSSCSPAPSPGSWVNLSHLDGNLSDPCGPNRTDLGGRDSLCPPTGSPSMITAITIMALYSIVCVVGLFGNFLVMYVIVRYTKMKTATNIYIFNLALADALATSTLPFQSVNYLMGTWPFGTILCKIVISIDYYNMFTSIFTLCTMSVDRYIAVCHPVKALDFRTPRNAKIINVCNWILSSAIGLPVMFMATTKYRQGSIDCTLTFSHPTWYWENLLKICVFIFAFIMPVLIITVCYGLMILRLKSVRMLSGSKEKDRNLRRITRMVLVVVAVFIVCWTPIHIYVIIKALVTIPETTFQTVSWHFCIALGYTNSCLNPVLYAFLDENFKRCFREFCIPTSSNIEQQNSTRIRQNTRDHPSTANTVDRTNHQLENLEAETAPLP
T3 sequence (P41143 whole entry): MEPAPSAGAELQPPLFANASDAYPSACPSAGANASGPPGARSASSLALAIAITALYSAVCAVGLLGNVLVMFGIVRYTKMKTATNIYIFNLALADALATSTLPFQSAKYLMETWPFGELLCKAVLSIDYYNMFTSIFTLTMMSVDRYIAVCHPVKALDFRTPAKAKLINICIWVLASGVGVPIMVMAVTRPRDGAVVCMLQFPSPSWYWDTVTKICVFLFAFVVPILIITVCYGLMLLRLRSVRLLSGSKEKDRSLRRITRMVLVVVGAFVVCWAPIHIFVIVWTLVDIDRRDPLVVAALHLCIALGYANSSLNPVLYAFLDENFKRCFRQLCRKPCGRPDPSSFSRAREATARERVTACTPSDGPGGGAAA
T1 sequence (P41145 whole entry): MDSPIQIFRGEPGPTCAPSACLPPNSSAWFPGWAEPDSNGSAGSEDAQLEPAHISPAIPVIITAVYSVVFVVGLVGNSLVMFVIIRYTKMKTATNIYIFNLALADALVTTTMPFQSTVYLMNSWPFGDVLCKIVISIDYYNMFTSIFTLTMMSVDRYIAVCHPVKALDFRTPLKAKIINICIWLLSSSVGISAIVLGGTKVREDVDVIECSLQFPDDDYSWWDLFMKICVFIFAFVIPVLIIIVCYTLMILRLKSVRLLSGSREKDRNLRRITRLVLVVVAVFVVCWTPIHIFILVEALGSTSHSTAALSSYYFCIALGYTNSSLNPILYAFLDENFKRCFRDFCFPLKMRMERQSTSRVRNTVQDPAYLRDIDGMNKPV

Turning to `O=C(N[C@@H]1CC[C@@]2(O)[C@H]3Cc4ccc(O)c5c4[C@@]2(CCN3CC2CC2)[C@H]1O5)c1cccc(I)c1`, the Ki amounted to 0.23 nM in assay [1], 2.5 nM on Mu-type opioid receptor [5] and 0.58 nM in [6]. For the same compound, the Bmax on Mu-type opioid receptor [2] is 3.81 pmol/mg; in assay [3], 0.57 pmol/mg; in assay [4], 0.96 pmol/mg.

As for `CN1CC[C@]23c4c5ccc(O)c4O[C@H]2[C@H](NC(=O)c2cccc([125I])c2)CC[C@@]3(O)[C@H]1C5`, binding at Mu-type opioid receptor [2] was put at a Kd of 0.08 nM.

For `N=C(N)Nc1ccc2[nH]c3c(c2c1)C[C@@]1(O)[C@H]2Cc4ccc(O)c5c4[C@@]1(CCN2CC1CC1)[C@H]3O5` [GUANIDINONALTRINDOLE], the results for the Ki in assay [7] and in [8] were 0.15 nM and 0.19 nM, respectively.

`C=CCN1CC[C@]23c4c5ccc(O)c4O[C@H]2[C@H](NC(=O)c2cccc([125I])c2)CC[C@@]3(O)[C@H]1C5`: the Kd at Mu-type opioid receptor [2] was found to be 0.22 nM; in [3] it was 0.05 nM; in assay [4], 2.5 nM.

As to `O=C(N[C@@H]1CC[C@@]2(O)[C@H]3Cc4ccc(O)c5c4[C@@]2(CCN3CC2CC2)[C@H]1O5)c1cccc([125I])c1`, the results for the Kd (at Mu-type opioid receptor [2]; in [3]; in [4]) were 0.11 nM, 0.027 nM and 0.24 nM, respectively.

In the case of `C=CCN1CC[C@]23CCCC[C@H]2[C@H]1Cc1ccc(O)cc13` [LEVALLORPHAN], the results for the Ki on Mu-type opioid receptor [9], at Mu-type opioid receptor [10] and on Mu-type opioid receptor [11] were 0.48 nM, 1.69 nM and 1.29 nM, respectively.

In the case of `CN1CC[C@]23c4c5ccc(O)c4O[C@H]2[C@H](NC(=O)c2cccc(I)c2)CC[C@@]3(O)[C@H]1C5`, the Ki in assay [1] is 9 nM; at Mu-type opioid receptor [5], 1.75 nM. On Mu-type opioid receptor [2], this compound gave a Bmax of 1.49 pmol/mg.

For the compound `C=CCN1CC[C@]23c4c5ccc(O)c4O[C@H]2[C@H](NC(=O)c2cccc(I)c2)CC[C@@]3(O)[C@H]1C5`, the Ki in [1] is 0.08 nM; at Mu-type opioid receptor [5] it was 0.7 nM; in [6], 2.55 nM. Also, the Bmax on Mu-type opioid receptor [2] worked out at 1.18 pmol/mg; in assay [3] it was 1.15 pmol/mg; in assay [4] it was 2.7 pmol/mg.

As usually defined, the Ki is the dissociation constant of the complex between target and ligand, obtained from inhibition or displacement. Usually Kd stands for the constant that tells how readily two partners part at equilibrium.
